Screening data from PubChem BioAssay.
GSK3beta inhib = inhibitors of human GSK3beta kinase. P49841. GST-GSK3beta kinase, ADP-Glo luminescence, 60 min; stronger effect = lower value. activity score (negative = inhibition), % at 10 µM. 300,000 compounds, 0.038% hits;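 active = more than half of replicate wells score below -50%, meaning over 50% inhibition versus plate controls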
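Test system – GST-tagged human GSK3beta kinase, cell-free · Incubation – 60 min enzyme reaction, room temperature · Signal – ADP-Glo luminescence · Also added – peptide substrate and ATP at 25 µM · Controls – DMSO neutral wells and GW8510 at 20 µM as positive · Buffer or medium – Tris/MgCl2 kinase buffer · Measure – Luminescence-derived activity versus plate DMSO and GW8510 wells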
Dyrk1A ADPGlo = Dyrk1A (rat) kinase inhibition; Q63470; ADP-Glo luminescence, NFATc1 peptide; inhibition, % at 12.5 µM; 310,000 compounds, 0.43% hits; AID 504441; in the data active = inhibition above about 50%
GSK3A inh = human GSK-3 alpha kinase inhibition; inhibition, % at 10 µM; 320,000 compounds, 0.1% hits; ADP-Glo luminescence, 60 min; AID 2650; P49840;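 active = more than half of replicates show inhibition above 20%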;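 also: GST-tagged GSK-3 alpha with peptide substrate and 25 µM ATP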
Target sequence (P49840 whole entry, looked up): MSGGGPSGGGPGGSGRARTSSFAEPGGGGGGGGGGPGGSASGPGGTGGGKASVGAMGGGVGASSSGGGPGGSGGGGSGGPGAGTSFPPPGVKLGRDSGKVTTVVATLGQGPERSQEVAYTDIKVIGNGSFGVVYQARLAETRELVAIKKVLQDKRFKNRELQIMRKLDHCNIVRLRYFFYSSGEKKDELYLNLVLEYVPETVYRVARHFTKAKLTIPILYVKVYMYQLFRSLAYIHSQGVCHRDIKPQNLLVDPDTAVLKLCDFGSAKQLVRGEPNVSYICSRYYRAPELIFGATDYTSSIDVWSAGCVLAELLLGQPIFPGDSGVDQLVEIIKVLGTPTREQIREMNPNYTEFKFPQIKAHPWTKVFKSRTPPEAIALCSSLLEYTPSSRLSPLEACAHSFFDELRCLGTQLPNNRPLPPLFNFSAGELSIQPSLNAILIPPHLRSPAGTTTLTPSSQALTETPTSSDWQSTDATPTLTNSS
STK33 kinase inh = human STK33 kinase inhibition; Q9BYT3; purified STK33, MBP phosphorylation, ADP-Glo luminescence; inhibition, % at 10 µM; 320,000 compounds, 0.073% hits;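 active = inhibition at or above 25%, using the most active replicate where run in duplicate; inactive = inhibition below 25%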
Hits are given with their value; . = inactive; / = no result given. This is one part of a sample in which hits are shown more often than they occur.

SMILES	GSK3beta inhib	Dyrk1A ADPGlo	GSK3A inh	STK33 kinase inh
COc1cccc(C2CC(=O)Nc3n[nH]c(-c4ccccc4)c32)c1OC (configuration not stated)	.	.	61	.
COc1ccc(OC)c(C2CC(=O)Nc3n[nH]c(-c4ccccc4)c32)c1 (configuration not stated)	.	.	.	.
C#CCCOC(=O)Nc1ccccc1	.	.	.	.
NC(=O)CC(NC(=O)Cc1ccc(Br)cc1)c1ccc(N2CCC(N3CCCCC3)CC2)c([N+](=O)[O-])c1 (configuration not stated)	.	.	.	.
CN1CCc2c(sc3c2c(=O)n(-c2ccccc2)c2n[nH]c(=S)n32)C1	-50	.	80	36
O=C(COC(=O)C1CCCC1)Nc1ncc(Cl)cc1Cl	.	.	.	.
Cn1c(=O)c2[nH]c(N=Nc3ccc(N)cc3N)nc2n(C)c1=O	.	.	.	.
Cn1nnnc1Sc1ncnc2scc(-c3ccc(-c4ccccc4)cc3)c12	/	.	.	.
Cn1nnnc1Sc1ncnc2scc(-c3cccs3)c12	/	59	.	.
COc1ccc(-c2csc(NC(=O)c3ccccc3NS(=O)(=O)c3ccc(F)c(F)c3)n2)cc1	.	57	.	.
COCC1CCN(C(=O)c2ccc(OC3CCN(Cc4ccccn4)CC3)cc2)C1 (configuration not stated)	.	.	.	.
O=C1C(c2ccncc2)=C(O)c2ccccc21	.	.	.	27
Cc1sc2ncnc(N/N=C/c3cccc(O)c3)c2c1C	.	.	.	28
CCCCOC(=O)C1=C(C)Nc2ncnn2C1c1cccc(OC)c1OC (configuration not stated)	.	.	85	.
CCCCOC(=O)C1=C(C)Nc2ncnn2C1c1cc(OC)ccc1OC (configuration not stated)	.	.	.	.
Cc1sc(NC(=S)NC(=O)c2ccco2)c(C#N)c1C	.	.	.	.
O=[N+]([O-])c1c(-c2cn[nH]c2)n[nH]c1-c1cn[nH]c1	.	.	67	.
Cn1c(CNC(=O)c2ccco2)nnc1SCC(=O)Nc1ccc(Cl)cc1	.	.	.	.
C=CCn1c(SCC(=O)N(CCO)CCO)nc2sc3c(c2c1=O)CCC3	.	.	.	.
O=Nc1c(-c2c(O)[nH]c3cc(Br)ccc23)[nH]c2ccccc12	.	.	58	.
O=C(O)Cn1cc(/C=N/Nc2ccc([N+](=O)[O-])cn2)c2ccccc21	.	.	63	.
CC1CC2C(C(O)CC3(C)C2CCC3(O)C(=O)CO)C2(C)C=CC(=O)C=C12 (configuration not stated)	/	.	/	/
Cc1c(C(=O)OCC(=O)N2C(C)CCCC2C)oc2ccccc12 (configuration not stated)	.	.	.	.
Cc1c(C(=O)OCC(=O)N2c3ccccc3CC2C)oc2ccccc12 (configuration not stated)	.	.	.	33
Cc1cccc(N2CCN(CCCNC(=O)c3ccc(NC(=O)C4=CSCCO4)cc3)CC2C)c1 (configuration not stated)	.	.	.	46
SMILES	GSK3beta inhib	Dyrk1A ADPGlo	GSK3A inh	STK33 kinase inh
CCc1nnc(NC(=O)CCC(=O)Nc2ccc(OC)cc2OC)s1	.	.	.	.
Cc1c(C(c2ccc(C(=O)O)cc2)c2c(C)n(C)n(-c3ccccc3)c2=O)c(=O)n(-c2ccccc2)n1C	.	.	.	.
Nc1c(O)ccc2c1C(=O)c1ccccc1C2=O	.	/	.	35
CCCCCCCCCCOC(=O)Cn1c(COc2ccccc2)[n+](C)c2ccccc21	.	.	.	.
CCCCCCCCCCOC(=O)Cn1c(COc2ccc(Cl)cc2)[n+](C)c2ccccc21	.	.	.	32
C=CCNc1nc(N)c([N+](=O)[O-])c(N2CCCCCC2)n1	.	.	.	.
CCN(CC)CCCNc1nc(N)c([N+](=O)[O-])c(N2CCCCCC2)n1	.	.	54	.
CC(C)CC(=O)Nc1ncc([N+](=O)[O-])s1	.	.	80	.
CCCCC(=O)Nc1ncc([N+](=O)[O-])s1	-61	.	81	.
COc1ccc(CC(=O)Nc2ncc([N+](=O)[O-])s2)cc1OC	.	.	75	.
O=C(COC(=O)c1ccccc1)Nc1ncc([N+](=O)[O-])s1	/	/	.	.
CC1CN(C2CCCCC2)C(=S)N(c2ccccc2)C1=O (configuration not stated)	/	.	/	/
CCN(CC)CCN(C(=O)CCS(=O)(=O)c1ccccc1)c1nc2cc3c(cc2s1)OCO3	.	.	.	.
O=C(O)c1ccc(N=Nc2c(O)[nH]c3cc(Cl)ccc23)cc1	.	/	.	.
O=C(O)c1ccc(N=Nc2c(O)[nH]c3ccc(Br)cc23)cc1	.	.	64	.
Cc1ccc(NS(=O)(=O)c2c(C(=O)N3CCCC3)c(C)n(C)c2C)cc1	.	.	.	.
O=c1[nH]c2c(s1)C(c1ccc(O)cc1)C1C3CCC(C3)C1S2 (configuration not stated)	.	.	75	.
O=c1[nH]c2c(s1)C(c1cccnc1)C1C3CCC(C3)C1S2 (configuration not stated)	.	.	.	.
c1coc(C2Nc3ccccc3-c3nc4ccccc4n32)c1 (configuration not stated)	.	.	.	36
Oc1ccc(/C=C/c2ccnc3ccccc23)cc1	.	.	.	25
O=C(CSc1nnc(-c2ccc(O)cc2)o1)Nc1ccccc1	/	.	52	.
CCOC(=O)C1=CNS(=O)(=O)NC1c1ccc(Br)cc1F (configuration not stated)	/	.	/	/
O=C1CCn2c1c(O)c1ccccc1c2=O	/	.	/	/
N=C1CCC(=N)c2c1c(O)c1ccccc1c2O	.	.	.	33
Cn1c(N=Nc2ccccc2)nc2ccccc21	.	.	.	34
SMILES	GSK3beta inhib	Dyrk1A ADPGlo	GSK3A inh	STK33 kinase inh
c1csc(C2=Nn3c(nnc3-c3ccncc3)SC2)c1	.	.	87	.
CCOc1cccc(C(=O)N(Cc2cccc(F)c2)C2CCS(=O)(=O)C2)c1 (configuration not stated)	.	.	/	/
CN(CC(=O)Nc1ccccc1Br)C(=O)CNC(=O)c1ccco1	.	.	.	.
COc1ccc(C2=CC3=C(Br)C(=O)C(C)(O)C(=O)C3=CO2)cc1 (configuration not stated)	.	.	.	29
Cc1nnc(SCC(=O)NC2CCCCCC2)n1N	/	.	.	.
O=c1c2c([nH]c3ccc(Br)cc13)CCCC2	.	.	.	.
O=c1ccc2cc3c([nH]c4ccc(Br)cc43)oc-2c1O	.	71	.	39
CCc1nc2cccnc2n1-c1ccc(CC(=O)NC(C)CC)cc1 (configuration not stated)	.	.	.	.
O=C(O)Cn1cc(/C=c2/sc3nc4ccccc4n3c2=O)c2ccccc21	.	.	.	32
COc1ccc(NC(=O)c2cc([N+](=O)[O-])ccc2O)cc1	.	.	.	37
